# Assay results reported in ChEMBL document CHEMBL4699617, “Rational Design of Right-Handed Heterogeneous Peptidomimetics as Inhibitors of Protein-Protein Interactions” (J Med Chem, 2020).
# Active and inactive are the calls of the source. The rule behind the calls is not given here.
# Assays:
# [1] = target: T1, E3 ubiquitin-protein ligase Mdm2 (Homo sapiens, UniProt Q00987); experiment: Binding affinity to human recombinant MDM2 (1 to 150 residue) expressed in Escherichia coli using presence of FITC-labelled compound by fluorescence polarization assay
# Target sequence in this assay (Q00987 whole entry): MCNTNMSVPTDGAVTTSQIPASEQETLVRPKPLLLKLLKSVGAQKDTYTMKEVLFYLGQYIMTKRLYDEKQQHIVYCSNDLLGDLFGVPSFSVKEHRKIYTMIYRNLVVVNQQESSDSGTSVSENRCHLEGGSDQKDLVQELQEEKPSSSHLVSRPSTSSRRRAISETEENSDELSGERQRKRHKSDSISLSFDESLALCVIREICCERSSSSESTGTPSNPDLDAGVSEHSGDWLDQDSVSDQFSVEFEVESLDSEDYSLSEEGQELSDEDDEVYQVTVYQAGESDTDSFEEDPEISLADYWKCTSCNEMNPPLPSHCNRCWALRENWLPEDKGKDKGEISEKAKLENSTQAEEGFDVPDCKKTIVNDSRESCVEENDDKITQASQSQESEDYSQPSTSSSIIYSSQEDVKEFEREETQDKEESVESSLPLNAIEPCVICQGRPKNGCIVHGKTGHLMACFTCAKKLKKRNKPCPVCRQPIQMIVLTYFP
# [2] = target: T1, E3 ubiquitin-protein ligase Mdm2; experiment: Inhibition of MDM2 in human U2OS cells assessed as increase in p53 expression at 30 uM incubated for 16 hrs by Western blot analysis; type: cell-based
# Summary of the method: (§1)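 U2OS osteosarcoma cells carrying endogenous wild-type p53, treated at 30 μM for 16 h. Cells lysed in Tris-HCl pH 8.0/150 mM NaCl/0.5% NP-40 with PMSF and protease inhibitors, spun 14,000g, 10 min, 4 °C. Supernatant boiled in Laemmli buffer, run on SDS-PAGE and immunoblotted for p53 pathway markers.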
# Target sequence in this assay (Q00987 whole entry, looked up): as the sequence (Q00987 whole entry) above
# [3] = target: T1, E3 ubiquitin-protein ligase Mdm2; experiment: Inhibition of MDM2 in human U2OS cells assessed as increase in MDM2 expression at 30 uM incubated for 16 hrs by Western blot analysis; type: cell-based; summary of the method: as §1
# Target sequence in this assay (Q00987 whole entry, looked up): as the sequence (Q00987 whole entry) above
# [4] = target: T1, E3 ubiquitin-protein ligase Mdm2; experiment: Inhibition of MDM2 in human U2OS cells assessed as increase in p21 expression at 30 uM incubated for 16 hrs by Western blot analysis; type: cell-based; summary of the method: as §1
# Target sequence in this assay (Q00987 whole entry, looked up): as the sequence (Q00987 whole entry) above
IC50 [1] [µM],p53 expression increase (activity call) [2],Increase in MDM2 expression (active/inactive) [3],p21 expression increase (active/inactive call) [4],Compound
11.7,Active,Active,Active,CC(=O)N[C@H](C(=O)N[C@@H](Cc1ccccc1)CN(CC(=O)N[C@H]1CCC(=O)NCCCC[C@@H](CN(CC(=O)N[C@@H](CC(C)C)C(=O)N[C@@H](CO)CN(CC(=O)N[C@@H](C)C(N)=O)S(C)(=O)=O)S(=O)(=O)CC(C)C)NC(=O)[C@H](C)NC(=O)CN(S(=O)(=O)c2ccc3ccccc3c2)C[C@H](Cc2ccc(O)cc2)NC1=O)S(C)(=O)=O)[C@@H](C)O
9.4,Active,Active,Active,CC(C)C[C@H](NC(=O)CN(C[C@@H]1CCCCNC(=O)CC[C@H](NC(=O)CN(C[C@H](Cc2ccccc2)NC(=O)[C@@H](NC(=O)CCc2ccccc2)[C@@H](C)O)S(C)(=O)=O)C(=O)N[C@@H](Cc2ccc(O)cc2)CN(S(=O)(=O)c2ccc3ccccc3c2)CC(=O)N[C@@H](C)C(=O)N1)S(=O)(=O)CC(C)C)C(=O)N[C@@H](CO)CN(CC(=O)N[C@@H](C)C(N)=O)S(C)(=O)=O
–,Active,Active,Active,CC(=O)N[C@H](C(=O)N[C@@H](Cc1c[nH]c2ccccc12)CN(CC(=O)N[C@H]1CCC(=O)NCCCC[C@@H](CN(CC(=O)N[C@@H](CC(C)C)C(=O)N[C@@H](CO)CN(CC(=O)N[C@@H](C)C(N)=O)S(C)(=O)=O)S(=O)(=O)CC(C)C)NC(=O)[C@H](C)NC(=O)CN(S(=O)(=O)c2ccc3ccccc3c2)C[C@H](Cc2ccc(O)cc2)NC1=O)S(C)(=O)=O)[C@@H](C)O
9,Active,Active,Active,CC(=O)N[C@H](C(=O)N[C@@H](Cc1ccccc1)CN(CC(=O)N[C@H]1CCC(=O)NCCCC[C@@H](CN(CC(=O)N[C@@H](CC(C)C)C(=O)N[C@@H](CO)CN(CC(=O)N[C@@H](C)C(N)=O)S(C)(=O)=O)S(C)(=O)=O)NC(=O)[C@H](C)NC(=O)CN(S(=O)(=O)c2ccc3ccccc3c2)C[C@H](Cc2ccc(O)cc2)NC1=O)S(C)(=O)=O)[C@@H](C)O
